The source made the active and inactive calls. The rule behind the calls is not given here.
What was measured:
ASPC1 [1] = assay: Antiproliferative activity against human AsPC1 cells assessed as cell viability at 10 uM after 48 hrs by MTS assay; format: functional, cell-based
[2] = target: Proto-oncogene tyrosine-protein kinase Src (Homo sapiens) (UniProt P12931); assay: Binding affinity to Src kinase SH2 domain (unknown origin) at 100 uM by STD-NMR spectroscopy
How it was run: (§1)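 STD-NMR on recombinant SH2 (SUMO-fusion expressed in E. coli Rosetta2, Ni-purified, tag cleaved) in 100% D2O with trace DMSO-d6; 50 ms Gaussian saturation pulse, saturation and delay times 5.0 s, 16 scans with 720 averages; ligand/protein ratio 5:1 or 20:1 depending on compound.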

BXPC-3 [3] = assay: Antiproliferative activity against human BxPC3 cells assessed as cell viability at 0.01 to 10 uM after 48 and 72 hrs by MTS assay; format: functional, cell-based
[4] = target: Calmodulin-1 (Homo sapiens) (UniProt P0DP23); assay: Binding affinity to human calmodulin by isothermal titration calorimetry
[5] = Cytotoxicity against human MCF10A cells assessed as cell viability at 0.01 to 10 uM after 48 and 72 hrs by MTS assay; format: cell-based; conditions: mcf-10a
ASPC1 [6] = assay: Antiproliferative activity against human AsPC1 cells assessed as cell viability at 0.01 to 10 uM after 48 and 72 hrs by MTS assay; format: functional, cell-based
[7] = Cytotoxicity against human MCF10A cells assessed as cell viability at 10 uM after 48 hrs by MTS assay; format: cell-based; conditions: mcf-10a
MIA PaCa-2 [8] = assay: Antiproliferative activity against human MIAPaCa2 cells assessed as cell viability at 10 uM after 48 hrs by MTS assay; format: functional, cell-based
BXPC-3 [9] = assay: Antiproliferative activity against human BxPC3 cells assessed as cell viability at 10 uM after 48 hrs by MTS assay; format: functional, cell-based
[10] = target: T1, Calmodulin/Proto-oncogene tyrosine-protein kinase Src (Homo sapiens) (UniProt P12931+P0DP23); assay: Inhibition of human CaM/Src kinase SH2 domain interaction assessed as apparent association of CaM-Src kinase SH2 domain at 25 fold excess compound concentration by isothermal titration calorimetry; format: protein assay
How it was run: (§2)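 ITC at 27°C: SH2 (0.02mM) premixed with compound in DMSO in cell, titrated with CaM (0.2mM, DMSO matched), 20µl per injection, 300 s spacing; both proteins dialyzed overnight in 10mM Bis-Tris pH6.5, 50mM NaCl, 1mM CaCl2, 0.1mM TCEP; recombinant proteins from E. coli, SUMO tag removed.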

MIA PaCa-2 [11] = assay: Antiproliferative activity against human MIAPaCa2 cells assessed as cell viability at 0.01 to 10 uM after 48 and 72 hrs by MTS assay; format: functional, cell-based
[12] = target: T1, Calmodulin/Proto-oncogene tyrosine-protein kinase Src (Homo sapiens); assay: Inhibition of human CaM/Src kinase SH2 domain interaction assessed as apparent association of CaM-Src kinase SH2 domain at 10 fold excess compound concentration by isothermal titration calorimetry; format: protein assay; how it was run: as §2
[13] = target: Proto-oncogene tyrosine-protein kinase Src (Homo sapiens) (UniProt P12931); assay: Binding affinity to Src kinase SH2 domain (unknown origin) at 25 uM by STD-NMR spectroscopy; how it was run: as §1
MIA PaCa-2 [14] = assay: Cytotoxicity against human MIAPaCa2 cells at 1 to 50 uM after 8 days by CellTiter Glo assay; format: functional, cell-based
How it was run: (§3)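 3D microtumors: 10K MiaPaCa-2 cells in ice-cold HuBiogel (3 mg/ml), 2 mm beads polymerized 5 min at 37C, cultured up to 14 days in DMEM/10% FBS; compound 1–50 µM added every other day (final 5% FBS, 0.5% DMSO); media or DMSO controls; day 1, 7, 14 Calcein-AM (1.0µM) live imaging; proliferation by CellTiter Glo relative to DMSO; 6–8 beads/group.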

MIA PaCa-2 [15] = assay: Cytotoxicity against human MIAPaCa2 cells at 1 to 50 uM after 8 days by calcein-AM staining based fluorescence analysis; format: functional, cell-based; how it was run: as §3

Activity [2]	Activity [4]	Ka [10]	Ka [12]	Activity [13]	SMILES	Activity (ASPC1 [1])	Activity (BXPC-3 [3])	Activity [5]	Activity (ASPC1 [6])	Activity [7]	Activity (MIA PaCa-2 [8])	Activity (BXPC-3 [9])	Activity (MIA PaCa-2 [11])	Activity (MIA PaCa-2 [14])	Activity (MIA PaCa-2 [15])
–	inactive	–	2.49 ×10⁶ /M	Active	O=C(Nc1ccc(C(=O)O)cc1)Nc1ccc(-c2nc(N3CCOCC3)nc(N3CCOCC3)n2)cc1	Active	Active	Toxic	Active	Toxic	Active	Active	Active	–	–
–	inactive	–	–	–	Cc1nc2ccccn2c1-c1csc(Nc2ccc(C(=O)O)cc2)n1	Active	–	–	–	Toxic	Active	Active	–	–	–
–	inactive	–	–	–	O=C1COc2ccc(C(=O)/C=C/c3cc(F)cc4c3OCOC4)cc2N1	Active	–	–	–	Toxic	Active	Active	–	Active	Active

The next lines start with the molecule.

SMILES	Activity [2]	Activity [4]	Ka [10]	Ka [12]	Activity [13]	Activity (ASPC1 [1])	Activity (BXPC-3 [3])	Activity [5]	Activity (ASPC1 [6])	Activity [7]	Activity (MIA PaCa-2 [8])	Activity (BXPC-3 [9])	Activity (MIA PaCa-2 [11])	Activity (MIA PaCa-2 [14])	Activity (MIA PaCa-2 [15])
OC[C@@H]1O[C@H](n2cnc3c(NCc4ccco4)ncnc32)[C@H](O)[C@@H]1O	Active	inactive	2.03 ×10⁶ /M	–	–	Active	Active	Toxic	Active	Toxic	Active	Active	Active	–	–
COc1ccc(-c2n[nH]c(NC(=O)c3cccc(S(=O)(=O)N4CCc5ccccc54)c3)n2)cc1	–	–	–	–	–	Active	–	–	–	Toxic	Active	Active	–	–	–
CC/C(=C(\c1ccccc1)c1ccc(OCCN(C)C)cc1)c1ccccc1	–	–	–	–	–	Active	–	–	–	–	Active	Active	–	–	–
N#Cc1ccc(Cc2cnc(NC(=O)CCc3ccc4c(c3)OCO4)s2)cc1	–	–	–	–	–	Active	–	–	–	Toxic	Active	Active	–	–	–
Cc1ccc(Cc2cnc(NC(=O)c3ccc(-n4ccnc4)cc3)s2)cc1	–	–	–	–	–	Active	–	–	–	–	Active	Active	–	–	–
